Calls of active or inactive are those of the source.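 The calls were made as follows: active = inhibition of 30% or more at any tested concentration; inactive = the rest.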

The results in this text go back to PubChem BioAssay AID602309 (Southern Research Specialized Biocontainment Screening …, 2012).

The first assay has as its target M17 leucyl aminopeptidase (Plasmodium falciparum 3D7). In words: Inhibition of P. falciparum M17 aminopeptidase – biochemical, QFRET, set 3, dose response (AID 602309). Conditions: purified rPfM17LAP, H-Leu-NHMec fluorogenic cleavage. In a few lines:
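Material – recombinant P. falciparum M17 leucyl aminopeptidase · Input – enzyme 5 µg/mL final · Buffer or medium – CoCl2-containing Tris buffer pH 7.5 · Also added – fluorogenic substrate H-Leu-NHMec at 0.1 mM final · Timing – 90 min reaction, room temperature · Technique – fluorescence at 370/460 nm · Read-out – IC50 from % inhibition dose-response fit · Benchmarks – full-reaction and no-enzyme controls · Replicates – triplicates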
Regarding `CCC(C)Oc1ccc(CC(=O)NO)cc1` (stereo not drawn), the IC50 (usually the concentration at which inhibition is half-maximal) was 2.27 µM.
Turning to `CCCCOc1cccc(CC(=O)NO)c1`, the IC50 is 2.26 µM.
Still for that read-out and setting: next, `O=C(NO)c1ccc2ccccc2c1`: 46.3 µM; `CCCOc1ccc(CC(=O)NO)cc1`: 1.39 µM; `CCCCOc1ccc(C(C)C(=O)NO)cc1` (stereo not drawn): 2.16 µM.

Still in this assay, the particulars now being: purified rPfM17LAP, H-Leu-NHMec fluorogenic cleavage; at 100 µM (top of the series).
`CCCCOc1ccc(CN(O)C(C)=O)cc1`: the inhibition entry was “inactive”.
On the same count and under the same terms, next, `CCCCOc1ccc(C(C)(C)C(=O)NO)cc1`: “inactive”.
On the same count and under the same terms, next, `CN(C)CCOc1ccc(CC(=O)O)cc1`: “inactive”; `CCCCOc1cccc(CC(=O)OC)c1`: “inactive”.
The same measure, in the same setting: next, `CCCCOc1ccc(C(C)C(=O)OC)cc1` (stereo not drawn): “inactive”.
As for `CCCCOc1ccc(C(C)(C)C(=O)O)cc1`, the inhibition entry was “inactive”.
On the same count and under the same terms, to `CCCCOc1ccc(CN(O)C(=O)c2ccccc2)cc1` belongs “inactive”.
The same measure, in the same setting: next, `CCCOc1ccc(CC(=O)O)cc1`: “inactive”.
